M1 antag = human M1 muscarinic receptor antagonists, primary screen, CHO-K1 cells, Fluo-8 calcium fluorescence, 1536-well; 1.3% of 360,000 active; inhibition, % at 3 µM; CHO-K1 hM1, ACh EC80 antagonist;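 active = percent inhibition above its own plate's cutoff, namely the mean of that plate's compound wells plus 3 SD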;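 also: peak over basal fluorescence ratio during 140 s after agonist addition; 0% = ACh EC80 plus DMSO and 100% = DMSO alone without agonist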
CHRM1 agonist = human M1 muscarinic receptor agonists, primary screen, Fluo-8 calcium fluorescence, CHO-K1 cells, HTS. Muscarinic acetylcholine receptor M1 (Homo sapiens), P11229. CHO-K1 hM1, agonist mode; 0% DMSO, 100% acetylcholine EC100. activation, % at 3 µM. 0.33% of 360,000 active. AID 588814, 2011;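 active = activation above the run's mean compound activation plus 3 SD, cut at about 16% in these data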;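 also: peak over basal fluorescence ratio within a 140 s kinetic read after compound addition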
TAAR1 antagonist = human TAAR1 antagonists, primary screen, Fluo-8 calcium fluorescence, CHO RD-HGA16 cells; AID 624466, 2012; inhibition, % at 3 µM; 1.5% of 360,000 active; antagonist; Trace amine-associated receptor 1 (Homo sapiens), Q96RJ0;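 active = inhibition above a per-plate cutoff, the mean inhibition of test compounds on that plate plus 3 SD, cut at about 49% in these data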;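 also: 0% = DMSO plus EC80 beta-PEA response and 100% = DMSO alone without agonist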
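Test system: hTAAR1-expressing CHO RD-HGA16 cells, Gα16-coupled; Probe or stimulus: EC80 β-phenethylamine stimulus; Compound dosing: single nominal final test compound concentration of 3 µM; Timing: 140 s kinetic read after compound, 140 s after agonist; Signal: Fluo-8 calcium-sensitive fluorescence; Measure: % inhibition of agonist calcium response; Controls: DMSO and EC80 PEA controls.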
TAAR1 ag = human TAAR1 agonists, primary screen, Fluo-8 calcium fluorescence, CHO RD-HGA16 cells | activation, % at 3 µM | AID 624467, 2012 | Trace amine-associated receptor 1 (Homo sapiens), Q96RJ0 | vehicle wells 0%, saturating PEA agonist 100% | 0.99% of 360,000 active;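 active = activation above the mean activation of all test compounds in the run plus 3 SD, cut at about 38% in these data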
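Repeats: no replicates (n 1) | Material: CHO-derived RD-HGA16 cells with stable Gα16 and human TAAR1 | Technique: Kinetic Fluo-8 calcium fluorescence | Schedule: 17-24 h seeding, 75 min 37 °C dye, 30 min RT | Evaluation: % activation from peak over basal fluorescence ratio, DMSO-to-PEA scaled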
HTR2A ag = mouse Htr2a agonists via beta-arrestin recruitment, primary screen, cell-based, luminescence; 5-hydroxytryptamine receptor 2A (Mus musculus), P35363; CHO-K1 mHTR2A beta-arrestin complementation; percent of 30 µM serotonin response; activation, % at 7.6 µM; 0.66% of 360,000 active; AID 624169, 2012;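 active = activation above a run cutoff, the mean activation of all tested compounds plus 3 SD, cut at about 14% in these data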;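 also: 0% = plate median of compound wells and 100% = 30 µM serotonin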
CHRM1 PAM = human M1 muscarinic receptor positive allosteric modulators, primary screen, CHO-K1 cells, Fluo-8 calcium fluorescence, 1536-well. Muscarinic acetylcholine receptor M1 (Homo sapiens), P11229. CHO-K1 hM1, ACh EC20; 0% = ACh EC20, 100% = maximal ACh. activation, % at 3 µM. 0.088% of 360,000 active; in the data active = activation above about 19%, passing the limit was not always enough
OPRM1 ag = OPRM1 agonists via beta-arrestin recruitment, confirmation, counter-screen for mouse HTR2A agonist project, cell-based, luminescence, single concentration. shares compounds with HTR2A ag. U2OS OPRM1 beta-arrestin PathHunter; DMSO 0%, DAMGO 9.3 µM 100%. activation, % at 9.3 µM. 5.3% of 2,300 active;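 active = mean activation above the mean of DMSO-only wells plus 3 SD, cut at about 0.5% in these data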
Target sequence (P35372 whole entry, looked up): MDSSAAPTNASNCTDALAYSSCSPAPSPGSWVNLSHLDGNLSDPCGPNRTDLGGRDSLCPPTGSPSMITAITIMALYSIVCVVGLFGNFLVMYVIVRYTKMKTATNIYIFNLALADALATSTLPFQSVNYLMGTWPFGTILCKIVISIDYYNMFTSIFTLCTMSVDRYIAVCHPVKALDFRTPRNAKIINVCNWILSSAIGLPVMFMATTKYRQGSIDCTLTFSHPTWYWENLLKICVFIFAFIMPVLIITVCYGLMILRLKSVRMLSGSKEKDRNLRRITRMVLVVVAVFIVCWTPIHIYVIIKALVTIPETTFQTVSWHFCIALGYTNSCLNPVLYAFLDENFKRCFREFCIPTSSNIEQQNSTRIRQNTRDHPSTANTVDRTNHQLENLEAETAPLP
m5-HT2A ag conf = mouse HTR2A agonists, beta-arrestin recruitment, confirmation, cell-based, luminescence, CHO-K1 PathHunter, triplicate | shares compounds with HTR2A ag | DMSO 0%, 30 µM serotonin 100% | activation, % at 7.6 µM | 19% of 2,300 active;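 active = mean activation across triplicates above the hit threshold derived in the original primary screen, cut at about 15% in these data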
Numbers without * were called inactive; x = no result given. Only some compounds are listed: those with a hit (about 3.9% of all), similar ones and a draw of the others.

SMILES	M1 antag	CHRM1 agonist	TAAR1 antagonist	TAAR1 ag	HTR2A ag	CHRM1 PAM	OPRM1 ag	m5-HT2A ag conf
C[C@@H]1CN([C@H](C)CO)C(=O)c2cc(NS(=O)(=O)c3ccc(F)cc3)ccc2O[C@@H]1CN(C)Cc1ccc(Cl)c(Cl)c1	-20	-1	15	19	21*	18	0	7
COc1ccc(CCNC(=O)Nc2nc(C(N)Cc3ccccc3)cs2)cc1OC (stereo unspecified)	-11	3	-7	8	4	6	x	x
COc1ccc(-c2csc(NC(=O)c3ccc(N4C(=O)CCC4=O)cc3)n2)cc1	3	-1	33	14	5	4	x	x
CCS(=O)(=O)c1ccc(Sc2nncn2C)c([N+](=O)[O-])c1	18	-2	-7	4	15*	-4	0	4
CN(C)c1ccc(C(=O)Nc2nnc(-c3ccc(Cl)cc3)o2)cc1	1	-3	-19	0	-5	7	x	x
COc1ccc(N(C)C(=O)c2ccc(NC(=O)CCS(=O)(=O)c3cccs3)cc2)cc1	-14	-5	7	0	15*	13	-1	-1
COc1ccc(-c2csc(C(C)(O)c3ccc(F)c(F)c3)n2)cc1 (stereo unspecified)	9	-6	19	0	15*	-10	0	-4
CNC(=O)C[C@@H]1C(=O)N(c2ccc(OC)cc2)CC1(C)C	-11	-1	2	-1	12	4	x	x
O=C(CCS(=O)(=O)c1ccc2c(c1)NC(=O)CS2)NCCc1ccc(Cl)cc1	0	-1	-3	5	-5	10	x	x
O=C(Cc1c(F)cccc1Cl)N1CCN(S(=O)(=O)c2cccc(F)c2)CC1	1	-1	-18	4	14*	1	0	-2
OC(CN1CCc2ccccc2C1)c1ccccc1 (stereo unspecified)	-8	-6	-14	13	-14	2	x	x
Cc1nnc(SCC(=O)Nc2cc(Cl)ccc2Cl)n1CC1CCCO1 (stereo unspecified)	-16	-3	-3	2	17*	11	0	-3
CN1CCn2cnc(C(=O)Nc3ccc(CNC(=O)OC(C)(C)C)cc3)c2C1=O	3	1	21	0	16*	10	-1	-3
Cc1cc([N+](=O)[O-])ccc1NC(=O)c1cncc(Br)c1	10	-5	-8	0	16*	-6	0	-5
c1ccc2c(c1)ncn2-c1ncnc2sc3c(c12)CCCC3	-7	-3	-12	20	0	1	x	x
CCc1nn2c(=O)cc(COC(=O)c3cc(Cl)c(OC)c(OC)c3)nc2s1	22	-7	23	1	17*	-16	0	-3
OCC1(Cc2ccc(Cl)cc2)CCN(CCCc2ccccc2)CC1	27	-11	-3	15	18*	-22	0	44*
CSc1cccc(NC(=S)N(CCCN2CCCC2)Cc2cccs2)c1	36*	-7	-18	8	43*	-24	-1	15*
COc1ccc(Nc2nnc(-c3ccc(O)cc3)c3ccccc23)cc1	59*	-6	-5	15	30*	-24	0	6
O=C(NCCCn1ccnc1)/C(=C\c1ccco1)NC(=O)c1ccco1	5	-5	-4	0	15*	-3	-1	-3
CCc1ccc(OCCCC(=O)NCc2ccco2)cc1	-9	-8	-17	-1	2	9	x	x
Cc1ccc(CNC(=O)COC(=O)c2ccc(S(=O)(=O)N(C)C)cc2)cc1	-8	-8	1	0	0	11	x	x
Cc1ccc(CNC(=O)c2ccc(N3CCC4(CC3)CC(c3cccc(Br)c3)=NO4)c([N+](=O)[O-])c2)cc1	6	-2	-5	23	14*	1	-1	0
COc1ccc(S(=O)(=O)N2CCOC2CNC(=O)C(=O)NCCc2ccccc2OC)cc1C (stereo unspecified)	-8	-1	3	13	0	-3	x	x
Cc1noc(C)c1NC(=O)Nc1ccc2c(c1)C(=O)N([C@@H](C)CO)C[C@@H](C)[C@@H](CN(C)Cc1ccc3c(c1)OCO3)O2	-8	-11	0	1	0	5	x	x
SMILES	M1 antag	CHRM1 agonist	TAAR1 antagonist	TAAR1 ag	HTR2A ag	CHRM1 PAM	OPRM1 ag	m5-HT2A ag conf
CCCCN(C(C)=O)c1c(CC)nc2ccc(C(=O)NCCCN(C)C)cn12	-3	-4	0	0	4	0	x	x
Cc1cc(=O)oc2c(C)c(OC(C)C(=O)NCCCN3CCOCC3)ccc12 (stereo unspecified)	-6	-5	-19	1	16*	2	0	-4
CCN(CC)C1CCN(C(=O)c2cc(COc3ccc(-n4cncn4)cc3)on2)C1 (stereo unspecified)	42*	15	-22	2	16*	-8	-1	-3
O=C(NC(=S)Nc1ccc(Cl)cn1)c1cc([N+](=O)[O-])ccc1N1CCOCC1	-13	-2	-11	0	1	12	x	x
CC(C)CN1CCC(=O)N(CCO)CC1	-4	-3	-1	5	2	-1	x	x
Cc1cn(CCOc2ccc(Cl)cc2)c(=O)[nH]c1=O	-15	-2	-10	0	17*	17	-1	-4
O=C(CNS(=O)(=O)c1ccc([N+](=O)[O-])cc1)N/N=C/c1ccc(O)cc1O	6	1	16	21	0	1	x	x
O=C(c1ccccc1)N1CCC2CCN(CCc3ccccc3)CC21 (stereo unspecified)	x	x	-26	0	x	x	x	x
CN(C)C(=O)c1ccc(NC(=O)COC(=O)C2=COCCO2)cc1	-8	-1	-7	1	18*	4	-1	-4
O=C(NCCc1ccccc1Cl)C1CC(=O)N(C2CCCCC2)C1 (stereo unspecified)	-19	1	2	0	-10	9	x	x
COC(=O)c1nc(-c2ccccc2)oc1N1CCOCC1	-8	-2	-25	7	-2	5	x	x
